The text below walks through data of PMC5943194 (Environmental science and pollution research international, 2017).

“Also recorded” adds a separate entry of the source.

The subject of series [1] is all cell lines (T47D.Luc, MCF-7, LNCaP, HepaRG). Put plainly: Cytotoxicity, neutral red assay. It is filed as cell-based, human. The note with it: up to 25 μM concentration.
For series [2], the system named is ER target gene TFF1 mRNA in MCF-7 cells. Briefly: Modulation of E2-induced TFF1 mRNA in MCF-7 cells. It is filed as cell-based, human. The following applies: 25 μM, 24 h, co-exposure with E2. Summed up: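 MCF-7 cells (passages 15–18) in phenol red-free DMEM/F12 with 5% charcoal/dextran FBS were co-exposed for 24 h to test compound (25 μM) plus E2 (5 pM). TFF1 mRNA was measured by qRT-PCR: RT 50°C 20 min, 95°C 15 min, then 40 cycles of 95°C 15 s/60°C 60 s. PBGD was the reference gene, with comparative Ct analysis. Three independent experiments, n=6.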

The test system of a further series is ER. The note with it: ref Hamers et al. 2011; cited from earlier work.
In the next series the test system is AR. The following applies: ref Hamers et al. 2011; cited from earlier work.
Series [3] concerns the target T1, estrogen receptor (ER) (Homo sapiens, UniProt P03372). Put plainly: ER-CALUX assay, ER-antagonistic activity, co-exposure with E2. The following applies: T47D.Luc cells, 24 h; for ER-antagonistic Response at 25 μM (% of E2 response): in the presence of E2 (5 pM); for Modulation of E2-dependent induction of luciferase activity, in words: combined exposure with E2 (5 pM). It is filed as cell-based. In outline:
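ER-CALUX in T47D.Luc cells (passages 22–25) kept in phenol red-free DMEM/F12 with 5% charcoal/dextran FBS. Test compound in DMSO was co-exposed with E2 (5 pM) for 24 h, then cells were lysed at pH 7.8 and luciferase read. IC25/IC50 are concentrations inhibiting E2-induced luciferase by 25/50%, calculated from full dose-response curves. Three independent experiments in triplicate.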

The target of series [4] is T1, estrogen receptor (ER). Briefly: ER-CALUX assay, ER-agonistic activity. The note with it: T47D.Luc cells, 24 h; for ER-agonistic Response at 10 μM (% of E2max): relative to E2 (15 pM). It is filed as cell-based. Summed up: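 T47D.Luc cells (passages 22–25) stably carry pEREtataLuc and were exposed in phenol red-free DMEM/F12 with 5% charcoal/dextran FBS. Cells were seeded at 20,000 cells/cm2 and dosed 24 h later with test compound in DMSO for 24 h. They were then lysed (10 mM Tris, 2 mM DTT, 2 mM EGTA, pH 7.8) and luciferase measured. RLU minus DMSO control gave fold induction relative to E2 (15 pM) maximum.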

Series [5] relates to AR target gene PSA mRNA in LNCaP cells. Put plainly: Suppression of DHT-induced PSA mRNA in LNCaP cells. It is filed as cell-based, human. The note with it: 25 μM, 24-h co-exposure to 1 nM DHT. Summed up: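 LNCaP cells (passages 4–6) were grown in RPMI-1640 with 10% FBS, then moved to phenol red-free RPMI-1640 with 5% dextran/charcoal-treated serum. After 24 h in fresh medium they were co-treated for 24 h with test compound and DHT (1 nM). PSA mRNA was measured by qRT-PCR (PBGD reference, comparative Ct) and expressed relative to DHT alone. Three independent experiments, n=6.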

In the next series the test system is RyRs. The following applies: ref Pessah et al. 2009; cited from earlier work.
Series [6] relates to PXR-dependent CYP3A4 mRNA in HepaRG cells. Briefly: PXR-agonistic response: induction of CYP3A4 mRNA in differentiated HepaRG cells. The series is classed as cell-based, human. The note with it: 24 h. Summed up:
(§1)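 Differentiated HepaRG cells (passages 7–9) were grown 14 days in growth medium, then 14 days in differentiation medium, and returned to growth medium 3 days before a 24 h exposure to test compound (0.01–25 μM). CYP2B6 and CYP3A4 mRNA were measured by qRT-PCR (PBGD reference, comparative Ct) relative to PB (2 mM) and RIF (50 μM), respectively. EC25/EC50 were taken from dose-response curves.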

The subject of series [7] is CYP2B6 mRNA (CAR-dependent). Briefly: CAR-agonistic response: induction of CYP2B6 mRNA in differentiated HepaRG cells. It is filed as cell-based, human. The following applies: human, differentiated HepaRG cells. Summed up: as §1
Series [8] has as its system CAR-dependent CYP2B6 mRNA in HepaRG cells. The description is as above. The note with it: CYP2B6 mRNA, HepaRG, 24 h, relative to PB (2 mM). The series is classed as cell-based, human. In outline: as §1
For series [9], the system named is ER target gene TFF1 mRNA in MCF-7 cells. Briefly: Induction of TFF1 mRNA in MCF-7 cells. It is filed as cell-based, human. The note with it: 25 μM, 24 h. Summed up: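 MCF-7 cells (passages 15–18) were moved to phenol red-free DMEM/F12 with 5% charcoal/dextran FBS and 1% non-essential amino acids. After 24 h in fresh medium they were treated for 24 h with 25 μM test compound. TFF1 mRNA was quantified by one-step qRT-PCR (PBGD reference, comparative Ct) and expressed relative to maximal induction by E2 (15 pM). Three independent experiments, n=6.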

Setting [10] is: CYP3A4 mRNA, relative to RIF (50 μM).

T1 sequence (P03372 whole entry): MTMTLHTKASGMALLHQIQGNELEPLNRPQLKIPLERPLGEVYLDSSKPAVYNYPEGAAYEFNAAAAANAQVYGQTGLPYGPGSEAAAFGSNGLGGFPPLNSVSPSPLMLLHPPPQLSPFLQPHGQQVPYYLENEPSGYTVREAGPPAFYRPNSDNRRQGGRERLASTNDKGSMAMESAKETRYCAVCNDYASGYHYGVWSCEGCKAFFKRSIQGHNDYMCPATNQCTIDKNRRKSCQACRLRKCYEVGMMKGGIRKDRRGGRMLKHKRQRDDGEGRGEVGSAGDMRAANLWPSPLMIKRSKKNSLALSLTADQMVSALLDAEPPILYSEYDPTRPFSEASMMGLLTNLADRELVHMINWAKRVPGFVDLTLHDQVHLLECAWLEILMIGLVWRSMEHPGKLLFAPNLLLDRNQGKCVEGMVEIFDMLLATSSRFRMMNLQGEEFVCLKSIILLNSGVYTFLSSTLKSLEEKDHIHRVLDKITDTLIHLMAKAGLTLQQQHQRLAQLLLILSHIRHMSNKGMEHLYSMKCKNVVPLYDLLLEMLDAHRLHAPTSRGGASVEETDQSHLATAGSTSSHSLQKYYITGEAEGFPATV

In the case of `Clc1ccc(Cl)c(-c2c(Cl)ccc(Cl)c2Cl)c1Cl` (racemic) [(±)-PCB 136, 2,2',3,3',6,6'-hexachlorobiphenyl], the Cytotoxicity result in series [1] is listed as “no cytotoxicity was observed”. The “Effect on E2-induced TFF1 gene expression, in words” value (shortened to “Effect”) in series [2] is reported as “significantly potentiated the E2-induced TFF1 gene expression”. For the same molecule, the “ER activity in luciferase reporter gene assays, in words” value in the series on ER was “ER-agonistic”. In addition, in the series with AR, the “AR activity in luciferase reporter gene assays, in words” value is “AR-antagonistic”. For the same molecule, the “ER-antagonistic Response at 25 μM (% of E2 response)” value on estrogen receptor (ER) [3] is recorded as 81 % of E2 response. At estrogen receptor (ER) [4], the “ER-mediated activity (induction of luciferase), in words” value (from here on “ER-mediated activity”) is “intermediate effect” and the “ER-agonistic Response at 10 μM (% of E2max)” value is 63 % of E2max. Further, in series [5], the “Antiandrogenic activity (suppression of DHT-induced PSA mRNA), in words” value was “significant antiandrogenic activity”.

Turning to `Clc1ccc(Cl)c(-c2c(Cl)ccc(Cl)c2Cl)c1Cl` [(+)-PCB 136, 2,2',3,3',6,6'-hexachlorobiphenyl], in [2], the “Effect” value is “significantly potentiated the E2-induced TFF1 gene expression”. At estrogen receptor (ER) [3], the “ER-antagonistic Response at 25 μM (% of E2 response)” value is 123 % of E2 response and the “Modulation of E2-dependent induction of luciferase activity, in words” value is “slightly potentiated E2-dependent induction of luciferase activity”. Further, at estrogen receptor (ER) [4], the “ER-mediated activity” value is given as “estrogenic; also recorded: strong ER-mediated activity” and the “ER-agonistic Response at 10 μM (% of E2max)” value is 89 % of E2max. Moreover, the “Activity towards RyR, in words” value with RyRs is “no significant activity towards the RyR”. In addition, the “PXR-agonistic Maximum response at 25 μM (% of RIF max)” value in [6] (setting [10]) is listed as 17 % of RIF max. Further, the concentration giving a half-maximal response (EC50) at 24 h in series [7] worked out at 6.6 µM. Also, in series [8], the “CAR-agonistic Maximum response at 5 μM (% of PB max)” value is given as 38 % of PB max and the “CAR-agonistic response EC25” value was determined as 1.0 µM. In series [9], the “Estrogenicity (TFF1 mRNA induction), in words” value is “relatively high estrogenicity”.

Consider `Clc1ccc(Cl)c(-c2c(Cl)ccc(Cl)c2Cl)c1Cl` [(−)-PCB 136, 2,2',3,3',6,6'-hexachlorobiphenyl], for which the “Effect” value in series [2] was “inactive”. At estrogen receptor (ER) [3], the “ER-antagonistic Response at 25 μM (% of E2 response)” value is 27 % of E2 response and the “Modulation of E2-dependent induction of luciferase activity, in words” value is recorded as “exhibited antiestrogenic effects, especially at higher concentrations”. For the same molecule, on estrogen receptor (ER) [4], the “ER-mediated activity” value is “did not induce a significant increase of luciferase activity” and the “ER-agonistic Response at 10 μM (% of E2max)” value was 27 % of E2max. Further, in the series on RyRs, the “Activity towards RyR, in words” value is “activate RyRs”. The “PXR-dependent CYP3A4 mRNA induction, in words” value in [6] is given as “significantly more potent inducer of PXR activity than (+)-PCB 136; also recorded: significantly more potent inducer of CYP3A4 mRNA than (+)-PCB 136”. For the same molecule, in [6] (setting [10]), the “PXR-agonistic Maximum response at 25 μM (% of RIF max)” value is given as 38 % of RIF max and the “PXR-agonistic response EC25” value was 7.4 µM. In series [8], the “CAR-agonistic Maximum response at 5 μM (% of PB max)” value was 51 % of PB max and the “CAR-agonistic response EC25” value was 0.7 µM.
